Source: PubChem
PHOSPHO1 block – blocks human PHOSPHO1 phosphatase activity. recombinant PHOSPHO1, absorbance phosphatase assay. inhibition, % at 13.3 µM. 290,000 compounds, 1.1% hits. AID 1565; in the data active means inhibition above about 60%
IMP-1 inhibitor – blocks Pseudomonas aeruginosa IMP-1 metallo-beta-lactamase; purified IMP-1, nitrocefin hydrolysis, epi-absorbance fluorescence; inhibition, % at 5.6 µM; 290,000 compounds, 0.45% hits; AID 1556;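 active means inhibition above the mean plus 3 SD of all compounds in the same screening run, cut at about 4.5% in these data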;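 further: 0% = IMP-1 with DMSO and 100% = DMSO wells lacking enzyme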
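assay system = purified recombinant IMP-1 metallo-beta-lactamase enzyme | schedule = 15 min preincubation plus 25 min reaction at 25 °C | signal = Epi-absorbance fluorescence, 480 nm excitation, 530 nm emission | read-out basis = percent inhibition from optical density relative to buffer-blank wells | controls = IMP-1 with DMSO as 0%, enzyme-free DMSO as 100%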
VIM-2 inh – inhibitors of Pseudomonas aeruginosa VIM-2 metallo-beta-lactamase; AID 1527; purified VIM-2, nitrocefin hydrolysis, epi-absorbance fluorescence; 290,000 compounds, 0.89% hits; inhibition, % at 5.6 µM;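 active means inhibition above the mean of all tested compounds plus 3 SD, cutoff set per screening run, cut at about 7.5% in these data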;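 further: red hydrolysis product quenches plate fluorescence so inhibitors raise well fluorescence; 0% = enzyme with DMSO and 100% = DMSO without enzyme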
ARFGAP1 inh – inhibits rat ARF GTPase activating protein 1. inhibition, % at 16.5 µM. Q62848. Arfgap1-stimulated ARF1 GTP hydrolysis, GDP FP detection. AID 651572. 360,000 compounds, 0.26% hits;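 active means inhibition above a per-plate limit, mean inhibition of low control wells plus 3 SD, cut at about 25% in these data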;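 further: 0% = DMSO wells with enzyme and 100% = wells lacking Arfgap1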
Target sequence (Q62848 1-136 limits assumed): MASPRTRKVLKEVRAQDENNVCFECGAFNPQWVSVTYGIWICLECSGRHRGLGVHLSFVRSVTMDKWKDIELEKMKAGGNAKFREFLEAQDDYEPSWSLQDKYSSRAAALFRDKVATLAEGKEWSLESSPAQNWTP
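Repeats: one replicate per compound; assay system: rat Arfgap1 catalytic domain, aa 1-136; times: enzyme reaction 120 min at 25 °C after 20 min preincubation; detection: FP of antibody-bound GDP Alexa 633 tracer, ex 620/em 688 nm; benchmarks: high control wells lacking Arfgap1, low control full reaction with DMSO; reagent: human ARF1(Δ1-17)-GTP substrate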
Calb FLC – affects C. albicans growth with fluconazole; C. albicans CaCi-2 (fluconazole-resistant clinical isolate) + fluconazole, Alamar Blue growth, 48 h; growth inhibition, % (test concentration not listed); 300,000 compounds, 0.57% hits;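 active means growth inhibition above about 58% in most replicates, limit read from the data, passing the limit was not always enough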;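 further: all wells also contain fluconazole at 8 µg/ml as a sub-toxic cotreatment; 0% = median of DMSO wells and 100% = median of geldanamycin control wells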
ASAP1 GAP inh – blocks human ASAP1-stimulated Arf1 GTP hydrolysis; inhibition, % at 16.5 µM; AID 624377; 360,000 compounds, 0.19% hits; GDP FP detection; in the data active means inhibition above about 25%;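 further: 0% = vehicle with enzyme and substrate and 100% = no enzyme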
Target sequence (Q9ULH1 325-724 limits assumed): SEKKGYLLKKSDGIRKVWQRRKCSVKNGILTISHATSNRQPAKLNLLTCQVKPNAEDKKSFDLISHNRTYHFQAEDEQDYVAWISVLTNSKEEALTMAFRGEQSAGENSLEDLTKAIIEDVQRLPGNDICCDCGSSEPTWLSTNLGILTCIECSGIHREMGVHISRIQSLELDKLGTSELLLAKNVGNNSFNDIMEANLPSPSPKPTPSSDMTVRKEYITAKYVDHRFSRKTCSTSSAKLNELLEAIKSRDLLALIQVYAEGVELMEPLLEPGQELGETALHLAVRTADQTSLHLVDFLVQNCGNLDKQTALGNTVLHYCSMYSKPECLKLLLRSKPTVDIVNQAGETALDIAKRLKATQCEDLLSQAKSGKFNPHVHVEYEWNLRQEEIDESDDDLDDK
Numbers without * were called inactive. Only some compounds are listed: those with a hit (about 2.6% of all), similar ones and a draw of the others.

`CCOc1ccc(/C=C2/Sc3ccc(C(=O)NCC4CCCO4)cc3N(C)C2=O)cc1OC` (configuration not stated) gave PHOSPHO1 block 35.5, IMP-1 inhibitor 0.0, VIM-2 inh 8.6*, ARFGAP1 inh -9.5, Calb FLC -3.1 and ASAP1 GAP inh 18.1.
O=C(O)C1C2C=CC(CC2)C1C(=O)O (configuration not stated) was read as PHOSPHO1 block 11.3, IMP-1 inhibitor -3.6, VIM-2 inh -0.1, ARFGAP1 inh -14.8, Calb FLC 1.6 and ASAP1 GAP inh -12.0.
`Cc1ccc2c(c1)c(=O)c1c3n2CCN(C(=O)CCl)C3CC1` (configuration not stated) gave PHOSPHO1 block 79.6*, IMP-1 inhibitor -1.8, VIM-2 inh -1.3, ARFGAP1 inh 1.1, Calb FLC 4.5 and ASAP1 GAP inh 2.4.
COC(=O)C1=C(C)N(C)C(=NCc2ccc(C(F)(F)F)cc2)NC1c1ccc(Cl)cc1 (configuration not stated) was read as ARFGAP1 inh 4.7 and ASAP1 GAP inh -0.9.
Cc1cc(Br)cn2c(Cc3ccccc3C(F)(F)F)c(-c3ccco3)nc12 was read as ARFGAP1 inh -4.8 and ASAP1 GAP inh -9.9.
For CCCCc1nc2cc(C(=O)NC(C)c3cnn(C)c3)ccc2o1 (configuration not stated) the results were PHOSPHO1 block 7.5, IMP-1 inhibitor 25.1*, VIM-2 inh -0.5, ARFGAP1 inh -1.4, Calb FLC 6.6 and ASAP1 GAP inh -4.3.
CC(C)(C)c1ccc(C#C[C@@H]2C=C[C@H]3OC(=O)CC/C=C/CCC(=O)OC[C@H]3O2)cc1 was read as ARFGAP1 inh 7.3 and ASAP1 GAP inh -4.8.
For CCCSCCCNC(=O)Cn1nc(CC)n2c(cc3c(OC)cccc32)c1=O the results were IMP-1 inhibitor 9.1*, VIM-2 inh -0.3, ARFGAP1 inh -4.0, Calb FLC -6.7 and ASAP1 GAP inh -8.8.
`Cc1ccc(C(=O)ONc2ccc(N=NC(=O)c3ccccc3O)cc2)cc1` gave PHOSPHO1 block 68.8*, IMP-1 inhibitor -3.8, VIM-2 inh -5.1, ARFGAP1 inh 6.6, Calb FLC -33.4 and ASAP1 GAP inh 17.3.
C=C1c2ccccc2NC(=O)N1c1ccc(C)cc1 was read as PHOSPHO1 block 6.4, IMP-1 inhibitor -4.8, VIM-2 inh -0.7, ARFGAP1 inh -4.3, Calb FLC -6.4 and ASAP1 GAP inh 6.2.
For C(=C\c1ccccc1)/CSc1nnc(-c2ccccc2)n1Cc1ccco1 the results were PHOSPHO1 block 80.1*, IMP-1 inhibitor -0.7, VIM-2 inh 0.1, ARFGAP1 inh 4.6, Calb FLC 9.0 and ASAP1 GAP inh 2.2.
C[C@@H]1CN(c2c(F)c(N)c3c(=O)c(C(=O)O)cn(C4CC4)c3c2F)C[C@H](C)N1 was read as PHOSPHO1 block 43.7, IMP-1 inhibitor -1.4 and VIM-2 inh 8.4*.
Screening c1ccc(COc2ccccc2CNC23CC4CC(CC(C4)C2)C3)cc1 returned PHOSPHO1 block 33.5, IMP-1 inhibitor -0.4, VIM-2 inh 0.0, ARFGAP1 inh -6.2, Calb FLC 94.9* and ASAP1 GAP inh 1.5.
For O=C(Nc1ccc(N2CCOCC2)c(Cl)c1)c1cccnc1Cl the results were PHOSPHO1 block -1.2, IMP-1 inhibitor -3.7, VIM-2 inh -0.4, ARFGAP1 inh 4.1, Calb FLC -11.9 and ASAP1 GAP inh 8.0.
`Cc1oc(-c2cc(F)ccc2F)nc1CN1CCN(c2ncnc3ccccc23)CC1` gave PHOSPHO1 block 32.4, IMP-1 inhibitor -1.0, VIM-2 inh -0.2, ARFGAP1 inh -4.5, Calb FLC -28.8 and ASAP1 GAP inh 0.4.
`Cc1ccc2nc(CSc3nc(C)ccc3C#N)[nH]c2c1` gave PHOSPHO1 block 99.7*, IMP-1 inhibitor -4.2, VIM-2 inh 0.5, ARFGAP1 inh -7.2, Calb FLC 3.9 and ASAP1 GAP inh 1.0.
Cc1cc(C)nc(NC(=NCc2ccc3c(c2)OCO3)NC(=O)Nc2ccccc2)n1 was read as PHOSPHO1 block 4.7, IMP-1 inhibitor -1.7, VIM-2 inh -1.5, ARFGAP1 inh 14.7, Calb FLC 122.0* and ASAP1 GAP inh 3.9.
C=CCSc1nnc(-c2ccccc2N=Cc2c(C)[nH]n(-c3ccccc3)c2=O)c(=O)[nH]1 was read as PHOSPHO1 block 68.6*, IMP-1 inhibitor -0.6, VIM-2 inh 1.4, ARFGAP1 inh -1.7, Calb FLC -10.2 and ASAP1 GAP inh -6.2.
Screening CC(C)(C)OC(=O)N1CCC2CCN(S(=O)(=O)c3ccccc3)CC21 (configuration not stated) returned ARFGAP1 inh -2.0 and ASAP1 GAP inh 3.9.
